Data set [1] addresses Plasminogen (Homo sapiens) (UniProt P00747). In words: Inhibition of human plasmin at 100 uM.
The species named for data set [2] is Homo sapiens. The experiment in a line: Inhibition of human elastase at 100 uM.
The nature of data set [3]: Inhibition of chymotrypsin-like activity of human 20s proteasome beta5 subunit in human erythrocyte assessed as hydrolysis of Ac-WLA-AMC fluorogenic substrate.
Data set [4] deals with Procathepsin L (Homo sapiens) (UniProt P07711). The experiment in a line: Inhibition of human cathepsin L at 100uM.
Data set [5] has as its target T1, Calpain-1 catalytic subunit (Homo sapiens) (UniProt P07384).
T1 sequence (whole entry): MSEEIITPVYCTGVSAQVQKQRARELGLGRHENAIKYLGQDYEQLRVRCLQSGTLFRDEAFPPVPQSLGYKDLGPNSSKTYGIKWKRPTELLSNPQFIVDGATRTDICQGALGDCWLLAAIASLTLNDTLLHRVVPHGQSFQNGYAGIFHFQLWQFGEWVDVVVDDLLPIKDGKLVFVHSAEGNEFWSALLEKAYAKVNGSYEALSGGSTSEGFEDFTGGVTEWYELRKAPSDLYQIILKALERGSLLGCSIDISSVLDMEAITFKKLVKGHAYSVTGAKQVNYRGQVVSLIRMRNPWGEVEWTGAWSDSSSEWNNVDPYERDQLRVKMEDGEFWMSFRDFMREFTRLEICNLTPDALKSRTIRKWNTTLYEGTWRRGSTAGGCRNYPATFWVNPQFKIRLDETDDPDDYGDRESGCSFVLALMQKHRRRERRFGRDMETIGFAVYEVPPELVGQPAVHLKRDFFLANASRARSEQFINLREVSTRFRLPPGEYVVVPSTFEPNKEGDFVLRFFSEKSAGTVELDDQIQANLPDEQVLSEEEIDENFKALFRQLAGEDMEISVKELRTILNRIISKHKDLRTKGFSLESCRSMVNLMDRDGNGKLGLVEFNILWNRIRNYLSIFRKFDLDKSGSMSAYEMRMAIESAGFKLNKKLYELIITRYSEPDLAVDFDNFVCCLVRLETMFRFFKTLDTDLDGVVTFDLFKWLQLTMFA
In words: Inhibition of human calpain 1 at 100 uM.

The species entered for data set [6] is Homo sapiens. In words: Inhibition of human chymotrypsin at 100 uM.
The nature of data set [7]: Inhibition of chymotrypsin-like activity of human 20s proteasome beta2 subunit in human erythrocyte assessed as hydrolysis of Ac-WLA-AMC fluorogenic substrate.
Data set [8] is described as follows: Inhibition of chymotrypsin-like activity of human 20s proteasome beta-1 subunit in human erythrocyte assessed as hydrolysis of Ac-WLA-AMC fluorogenic substrate.
The nature of data set [9]: Cytotoxicity against human Calu6 cells assessed as cellular ATP level after 72 hrs by luminescence-based ATPlite assay. Type of data set: cell-based, Calu-6. Particulars: read-out: LC50. In a few lines:
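Calu6 cells, 2000 per well, incubated with compound for 72 h. Viability read as cellular ATP by luminescence (ATPlite). Values are means of at least three independent experiments.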
(In ATP-based viability assays light output follows the ATP content of the culture.)

Data set [10] has as its target Cathepsin B (Homo sapiens) (UniProt P07858). The experiment in a line: Inhibition of human cathepsin B at 100uM.
Data set [11] is described as follows: (§1) Inhibition of TNF-alpha-induced NF-kappaB activation in human HEK293 cells after 3 hrs by luciferase reporter gene assay. Type of data set: cell-based. The conditions noted are these: HEK293, 3 h. The method in brief:
(§2)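 NF-κB-luciferase reporter in HEK293 cells (10,000 per well). Cells were pre-incubated with compound for 1 h, then stimulated with 10 ng/ml TNF-α for 3 h with compound still present. IC50 and percentage inhibition were reported as means of at least three independent experiments.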
(In general: In a reporter assay the amount or activity of a reporter protein is the signal.)

The next data set relates to HEK293. The description is as §1. Type of data set: cell-based. Also noted: concentration or dose not given beside the values. The conditions noted are these: dose or concentration not given here. The method in brief: as §2
For data set [12], the target named is Tissue-type plasminogen activator (Homo sapiens) (UniProt P00750). In words: Inhibition of tissue plasminogen activator at 100 uM.
Another data set has as its target Trypsin (Homo sapiens) (UniProt P07477+P07478+P35030). In words: Inhibition of human trypsin at 100 uM. It is filed as protein assay.
Data set [13] concerns the target T2, Coagulation factor XII (Homo sapiens) (UniProt P00748).
T2 sequence (whole entry): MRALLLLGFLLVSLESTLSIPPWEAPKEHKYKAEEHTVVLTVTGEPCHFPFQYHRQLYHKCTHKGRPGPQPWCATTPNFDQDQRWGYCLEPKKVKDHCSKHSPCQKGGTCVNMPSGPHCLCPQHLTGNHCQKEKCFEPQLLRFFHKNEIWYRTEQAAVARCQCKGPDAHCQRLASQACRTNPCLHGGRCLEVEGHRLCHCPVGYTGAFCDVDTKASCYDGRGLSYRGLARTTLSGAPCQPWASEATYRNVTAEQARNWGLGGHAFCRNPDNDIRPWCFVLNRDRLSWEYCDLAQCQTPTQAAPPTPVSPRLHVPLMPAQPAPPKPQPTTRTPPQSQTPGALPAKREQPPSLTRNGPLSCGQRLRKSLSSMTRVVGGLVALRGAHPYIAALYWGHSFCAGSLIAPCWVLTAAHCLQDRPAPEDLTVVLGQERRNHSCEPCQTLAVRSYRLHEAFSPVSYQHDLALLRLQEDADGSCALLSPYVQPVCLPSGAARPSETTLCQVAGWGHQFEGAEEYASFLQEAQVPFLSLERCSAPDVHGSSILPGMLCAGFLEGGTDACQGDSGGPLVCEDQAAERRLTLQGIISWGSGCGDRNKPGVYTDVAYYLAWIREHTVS
In words: Inhibition of human coagulation factor beta 12a at 100 uM.

Data set [14] addresses Prothrombin (Homo sapiens) (UniProt P00734). In words: Inhibition of human thrombin at 100 uM.

The source made the active and inactive calls. No cut-off for these calls is given here.

Sequence of Procathepsin L (Homo sapiens) (P07711 114-333 limits assumed): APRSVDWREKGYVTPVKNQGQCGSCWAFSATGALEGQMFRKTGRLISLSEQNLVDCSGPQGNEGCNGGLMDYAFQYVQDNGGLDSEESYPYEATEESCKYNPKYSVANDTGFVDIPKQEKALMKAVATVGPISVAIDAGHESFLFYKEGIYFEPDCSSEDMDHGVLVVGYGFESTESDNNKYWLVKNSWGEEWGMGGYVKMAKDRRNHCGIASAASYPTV
Sequence of Plasminogen (Homo sapiens) (P00747 97-580 limits assumed): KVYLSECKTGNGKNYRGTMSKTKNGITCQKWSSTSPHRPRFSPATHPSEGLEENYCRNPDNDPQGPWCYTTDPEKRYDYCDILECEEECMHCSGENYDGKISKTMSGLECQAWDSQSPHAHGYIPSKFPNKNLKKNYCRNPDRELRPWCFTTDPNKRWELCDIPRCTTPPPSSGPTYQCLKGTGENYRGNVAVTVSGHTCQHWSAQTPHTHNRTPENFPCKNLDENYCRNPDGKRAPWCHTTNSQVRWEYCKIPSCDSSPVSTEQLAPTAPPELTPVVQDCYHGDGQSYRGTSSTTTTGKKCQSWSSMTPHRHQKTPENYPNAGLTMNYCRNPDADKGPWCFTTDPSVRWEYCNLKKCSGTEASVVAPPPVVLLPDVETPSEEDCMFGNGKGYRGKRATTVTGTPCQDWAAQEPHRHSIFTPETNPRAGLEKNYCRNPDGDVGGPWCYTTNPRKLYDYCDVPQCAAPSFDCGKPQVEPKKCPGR
Sequence of Plasminogen (Homo sapiens) (P00747 581-810 limits assumed): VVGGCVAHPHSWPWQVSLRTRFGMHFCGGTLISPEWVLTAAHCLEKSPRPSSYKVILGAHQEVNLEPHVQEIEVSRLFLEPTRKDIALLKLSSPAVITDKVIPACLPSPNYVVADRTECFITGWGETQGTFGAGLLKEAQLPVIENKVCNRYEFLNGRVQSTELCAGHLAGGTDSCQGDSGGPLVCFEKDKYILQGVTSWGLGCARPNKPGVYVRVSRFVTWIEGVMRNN
Sequence of Tissue-type plasminogen activator (Homo sapiens) (P00750 36-562 limits assumed): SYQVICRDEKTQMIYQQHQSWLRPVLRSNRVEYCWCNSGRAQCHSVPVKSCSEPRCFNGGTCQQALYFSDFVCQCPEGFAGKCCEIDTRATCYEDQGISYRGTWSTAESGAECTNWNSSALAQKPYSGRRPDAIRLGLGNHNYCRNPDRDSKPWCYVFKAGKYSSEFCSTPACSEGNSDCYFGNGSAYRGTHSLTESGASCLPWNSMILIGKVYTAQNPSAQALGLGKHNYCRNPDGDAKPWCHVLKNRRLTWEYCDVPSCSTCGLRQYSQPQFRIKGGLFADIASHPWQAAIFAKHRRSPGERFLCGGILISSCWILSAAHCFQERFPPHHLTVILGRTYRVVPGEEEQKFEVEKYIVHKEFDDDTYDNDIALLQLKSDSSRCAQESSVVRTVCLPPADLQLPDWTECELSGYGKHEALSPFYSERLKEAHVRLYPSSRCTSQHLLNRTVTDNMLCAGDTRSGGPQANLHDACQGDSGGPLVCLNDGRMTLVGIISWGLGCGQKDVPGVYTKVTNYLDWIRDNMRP

As for `COc1ccc2c(c1)CC(C(=O)N[C@H](C(=O)N[C@@H](CCc1ccccc1)C(=O)NCc1ccc(C)cc1)[C@@H](C)O)CC2` (some centres not stated), the inhibition result (in data set [1]; in the data set filed under Homo sapiens [2]; in [4]; in data set [5]; in the data set filed under Homo sapiens [6]; in data set [10]) was “Active” throughout. Further, the inhibition result (in data set [12]; at Trypsin (Homo sapiens); in [13]; in [14]) was “Active” throughout. For the same compound, the IC50 (as a rule, the point on the concentration scale where inhibition reaches its midpoint) is 0.02 µM in [3], greater than 20 µM in [7], greater than 20 µM in data set [8] and 0.095 µM in data set [11]. In data set [9], the CC50 at 72 h was determined as 2.3 µM. Moreover, the inhibition – broadly, the relative decrease from the control value, in per cent – in the data set with HEK293 was 89%.

As to `Cc1ccc(CNC(=O)[C@H](CCc2ccccc2)NC(=O)[C@@H](NC(=O)C(C)(C)Oc2ccccc2Cl)[C@@H](C)O)cc1`, the inhibition result (in data set [1]; in the data set filed under Homo sapiens [2]; in [4]; in [5]; in the data set listed under Homo sapiens [6]; in data set [10]) was “Active” each time. Further, the inhibition entry (in [12]; on Trypsin (Homo sapiens); in data set [13]; in data set [14]) was “Active” throughout. Besides, the IC50 in data set [3] was 0.075 µM; in [7] it was greater than 20 µM; in data set [8], greater than 20 µM; in data set [11], 0.69 µM. Besides, the CC50 at 72 h in data set [9] came to 1.5 µM. Besides, the inhibition in the data set with HEK293 was found to be 97%.

On to `COC[C@H](NC(=O)Cc1cccc(Oc2ccccc2)c1)C(=O)N[C@@H](CCc1ccccc1)C(=O)NCc1ccc(C)cc1`, for which the inhibition result (in [1]; in the data set filed under Homo sapiens [2]; in [4]; in [5]; in the data set filed under Homo sapiens [6]; in data set [10]) was “Active” in each case. The inhibition result (in data set [12]; on Trypsin (Homo sapiens); in [13]; in data set [14]) was “Active” each time. Further, the IC50 in [3] is 0.55 µM; in [7], greater than 20 µM; in [8], greater than 20 µM; in [11] it was 6.1 µM. In data set [9], the CC50 at 72 h was greater than 25 µM. In the data set on HEK293, this compound came in with an inhibition of 40%.

On to `COC[C@H](NC(=O)Cc1cccc(OCc2ccccc2)c1)C(=O)N[C@@H](CCc1ccccc1)C(=O)NCc1ccc(C)cc1`, for which the inhibition result (in [1]; in the data set filed under Homo sapiens [2]; in [4]; in data set [5]; in the data set listed under Homo sapiens [6]; in data set [10]) was “Active” in each case. The inhibition entry (in [12]; on Trypsin (Homo sapiens); in data set [13]; in [14]) was “Active” throughout. For the same compound, the 50% inhibitory concentration (IC50) in data set [3] was 0.074 µM; in data set [7], greater than 20 µM; in data set [8], greater than 20 µM; in [11], 0.34 µM. In addition, the CC50 at 72 h in data set [9] turned out to be 0.22 µM. This compound also came in with an inhibition in the data set with HEK293 of 78%.

As for `CCNC(=O)[C@H](CCc1ccccc1)NC(=O)[C@@H](NC(=O)c1ccc(OCc2ccccc2)cc1)[C@@H](C)O`, the inhibition result (in [1]; in the data set filed under Homo sapiens [2]; in data set [4]; in [5]; in the data set filed under Homo sapiens [6]; in [10]) was “Active” throughout. In addition, the inhibition entry (in [12]; on Trypsin (Homo sapiens); in data set [13]; in [14]) was “Active” each time. Moreover, the IC50 is 0.44 µM in data set [3], greater than 20 µM in [7], greater than 20 µM in data set [8] and 2.6 µM in data set [11]. For the same compound, the CC50 at 72 h in data set [9] came out at 5.1 µM. For the same compound, in the data set with HEK293, the inhibition was determined as 98%.

For the compound `Cc1ccc(CNC(=O)[C@H](CCc2ccccc2)NC(=O)[C@@H](NCc2ccc(OCc3ccccc3)cc2)[C@@H](C)O)cc1`, the inhibition entry (in data set [1]; in the data set listed under Homo sapiens [2]; in [4]; in data set [5]; in the data set listed under Homo sapiens [6]; in [10]) was “Active” throughout. Besides, the inhibition entry (in data set [12]; at Trypsin (Homo sapiens); in [13]; in data set [14]) was “Active” each time. Moreover, the half-inhibitory concentration (IC50) is 3.1 µM in data set [3], greater than 20 µM in data set [7], greater than 20 µM in data set [8] and greater than 50 µM in data set [11]. Also, in [9], the CC50 at 72 h is 14 µM. In addition, the inhibition in the data set with HEK293 was 37%.

For `C[C@@H](O)[C@H](NC(=O)c1ccc(OCc2ccccc2)cc1)C(=O)N[C@@H](CCc1ccccc1)C(=O)NCc1cccc(Cl)c1`, the inhibition entry (in data set [1]; in the data set filed under Homo sapiens [2]; in [4]; in [5]; in the data set listed under Homo sapiens [6]; in data set [10]) was “Active” throughout. Moreover, the inhibition result (in data set [12]; at Trypsin (Homo sapiens); in data set [13]; in [14]) was “Active” throughout. Also, the IC50 in data set [3] was 0.21 µM; in data set [7], greater than 20 µM; in [8], greater than 20 µM; in data set [11], 15 µM. In [9], the CC50 at 72 h was greater than 25 µM. Besides, in the data set on HEK293, the inhibition worked out at 44%.

In the case of `CC(NC(=O)[C@H](CCc1ccccc1)NC(=O)[C@@H](NC(=O)c1ccc(OCc2ccccc2)cc1)[C@@H](C)O)c1ccccc1` (some centres not stated), the inhibition entry (in data set [1]; in the data set filed under Homo sapiens [2]; in data set [4]; in [5]; in the data set filed under Homo sapiens [6]; in data set [10]) was “Active” each time. For the same compound, the inhibition result (in data set [12]; at Trypsin (Homo sapiens); in data set [13]; in data set [14]) was “Active” throughout. Further, the IC50 was greater than 100 µM in data set [3], greater than 20 µM in data set [7], greater than 20 µM in data set [8] and greater than 50 µM in data set [11]. The CC50 at 72 h in data set [9] is 9 µM.

(Values after ChEMBL document CHEMBL1268915, “Optimization of a series of dipeptides with a P3 threonine residue as non-covalent inhibitors of the chymotrypsin-like activity of the human 20S proteasome” (Bioorg Med Chem Lett, 2010).)
